Screening data deposited in PubChem BioAssay by several laboratories.
In the library only some 1.6% were active in any assay of this set; here they are far more common.
Rpn11 inh – Rpn11 (human) deubiquitinase inhibition; O00487; human 26S proteasome, Ub4-pepOG fluorescence polarization; 20S core pre-blocked with epoxomicin; inhibition, % at 20 µM; actives 0.59% (n = 360,000);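 active means inhibition at 20 µM, scaled to each plate's controls, above about 33%, limit read from the data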
TPT1 inhibitor – blocks Candida albicans tRNA 2'-phosphotransferase; recombinant caTPT1, FP RNA substrate dephosphorylation; inhibition, % at 5 µM; actives 0.81% (n = 300,000);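 active means inhibition above the mean of all tested compounds plus 3 SD, set per screening campaign, cut at about 24% in these data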
CSN deneddyl inh – CSN deneddylation inhibition | Q92905 | actives 0.38% (n = 360,000) | inhibition, % at 12.5 µM | Purified CSN, SCF-Nedd8-OG deneddylation, fluorescence polarization;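 active means pattern-corrected inhibition above about 35%, with an unprinted fluorescence ratio check between 0.5 and 1.5, limit read from the data, passing the limit was not always enough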
Target sequence (Q92905 whole entry, looked up, one chain of several): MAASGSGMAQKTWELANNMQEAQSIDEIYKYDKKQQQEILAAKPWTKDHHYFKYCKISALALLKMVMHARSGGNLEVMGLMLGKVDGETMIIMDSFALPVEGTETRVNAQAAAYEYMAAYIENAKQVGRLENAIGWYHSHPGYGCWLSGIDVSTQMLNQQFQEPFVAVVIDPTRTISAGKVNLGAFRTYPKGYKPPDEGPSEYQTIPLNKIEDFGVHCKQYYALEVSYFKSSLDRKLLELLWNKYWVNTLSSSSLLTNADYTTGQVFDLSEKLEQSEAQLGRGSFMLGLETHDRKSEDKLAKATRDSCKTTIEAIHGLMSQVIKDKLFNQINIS
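assay system = purified human Csn5 enzyme expressed in HEK293T cells | amount = 0.24 nM enzyme | buffer or medium = Tris/NaCl/DTT buffer, pH 7.5 | reagent = 10 nM SCFSkp2-Nedd8OG | compound = one concentration, 12.5 µM, 0.25% DMSO | times = 90 min reaction at room temperature | signal = FP | read-out basis = % inhibition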
SENP1 inh – blocks the human SENP1 SUMO protease catalytic domain; Q9P0U3; inhibition, % at 10 µM; actives 0.21% (n = 360,000); recombinant SENP1 catalytic domain, CyPet-SUMO1-YPet FRET cleavage;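 active means inhibition at least 30% at 10 µM, raw YFP signal under a set limit, fluorescence ratio 0.5 to 1.5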
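System: Recombinant human SENP1 catalytic domain, His6-tagged | Incubation: Enzyme reaction for 50 min at room temperature, dark | Medium: Tris pH 8 with BME, BSA, NP40 and catalase | Also added: 25 nM SUMO1 FRET substrate | Compound: 10 µM single point, 0.5% DMSO | Measured by: FRET fluorescence in CFP and YFP emission channels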
HNF4A DNA FP – change in binding of human HNF4 alpha to DNA. actives 0.3% (n = 360,000). activity change, % at 10 µM. P41235. HNF4a-FITC DNA binding, fluorescence polarization, 1 h; in the data active means activity change above about 30%, passing the limit was not always enough
Each line names hits and unclear results; the compound was inactive in the other large screens; ! = not confirmed by another sample.

COC(=O)c1cnc(Nc2nc(CN)cs2)nc1C(F)(F)F	none (no result: TPT1 inhibitor)
Cc1ccc(C2=NN(S(C)(=O)=O)C(c3cccs3)C2)cc1 (centres undefined)	none
c1cc2c3c(cccc3c1)NC1(CCCCC1)N2	HNF4A DNA FP 44
Cc1cc(C)cc(NC(=O)c2cc(S(=O)(=O)N3CCCC3)cn2C)c1	HNF4A DNA FP 53
Cc1cc(=O)oc2cc(OCC(=O)N/N=C/c3ccccc3O)ccc12	CSN deneddyl inh 106
Cc1cc(C)c2cc(C#N)c(NCCNC(=O)c3ccncc3)nc2c1	none (no result: Rpn11 inh, TPT1 inhibitor)
COc1ccc(-c2c(C#N)c(N)nc3sc(C(=O)c4ccc(C)cc4)c(N)c23)cc1	HNF4A DNA FP 75 (not shown: Rpn11 inh)
CCCOC(=O)c1cc(-c2ccc(/C=C3/C(=O)N(C)C(=O)C(C#N)=C3C)o2)ccc1Cl	TPT1 inhibitor 24
O=C1c2nc3cc(-c4ccco4)[nH]n3c(=O)c2CN1C1CCCCC1	CSN deneddyl inh 46
O=C1COc2ccc(C(=O)COC(=O)c3ccc(Cl)cc3[N+](=O)[O-])cc2N1	CSN deneddyl inh 77
CCc1c(C)nc2cc(-c3ccc(Cl)cc3)[nH]n2c1=O	none
O=[N+]([O-])c1ccc(-c2cn(-c3ccc(Cl)cc3)cn2)cc1	HNF4A DNA FP 40 (no result: TPT1 inhibitor)
O=C1OC(c2ccc(F)cc2)=C/C1=C\c1ccc([N+](=O)[O-])o1	TPT1 inhibitor 44 (no result: Rpn11 inh, CSN deneddyl inh, SENP1 inh, HNF4A DNA FP)
Cc1nnc(SCC(=O)Nc2c(C)n(C)n(-c3ccccc3)c2=O)n1Cc1ccccc1	none
CC(C)Oc1ccc(S(=O)(=O)N2CCCCC2)cc1NC(=O)C1=NN(c2ccccc2)C(=O)CC1	none (no result: TPT1 inhibitor)
Fc1ccc(-c2nnc(Cc3ccc(Cl)cc3)o2)cc1	HNF4A DNA FP 61
Cc1ccc(C(=O)NC(=S)NNC(=O)COc2ccccc2C)cc1	HNF4A DNA FP 27
COc1ccc2nc(Nc3nc(CSc4nnnn4-c4ccccc4)cc(=O)[nH]3)nc(C)c2c1	none
O=[N+]([O-])c1cnc2nc(-c3ccncc3)nn2c1O	none
Cc1nc(CS(=O)c2ccc(Cl)cc2)cc(NCc2ccc(Cl)cc2Cl)n1 (centres undefined)	CSN deneddyl inh 52
Nc1ccc(-c2nc3ccc([N+](=O)[O-])cc3[nH]2)cc1	SENP1 inh 49
O=C(/C=C/c1cccs1)Nc1nccs1	none
C/C(=N\NC(=O)c1cccc(N/N=C(\C)c2ccc([N+](=O)[O-])cc2)c1)c1ccc([N+](=O)[O-])cc1	none
O=c1c2c(nc3cc(-c4ccc(Cl)cc4)[nH]n13)CCS2	CSN deneddyl inh 41
CCOc1ccc(C2C(C(=O)C3CC3)N3C=C(C#N)C=CC3C2(C#N)C#N)cc1 (centres undefined)	TPT1 inhibitor 50 (no result: Rpn11 inh, CSN deneddyl inh, SENP1 inh, HNF4A DNA FP)
CCOC(=O)C1=C(c2ccccc2)NC(=O)NC1c1ccc(OC)cc1 (centres undefined)	CSN deneddyl inh 107
N[C@@H](Cc1cc(I)c(Oc2ccc(O)c(I)c2)c(I)c1)C(=O)O	Rpn11 inh 59!
O=C(OC1CCOC1=O)C1CCN(S(=O)(=O)c2c(Cl)cccc2Cl)CC1 (centres undefined)	none
CO/N=C(/C)CCS(=O)(=O)c1ccccc1	none
S=c1[nH]nc(-c2cc(-c3ccco3)[nH]n2)n1-c1ccccc1Cl	CSN deneddyl inh 36
COc1ccc(NC(=O)CN(C)S(=O)(=O)c2ccccc2)cc1	none
CCCCn1c(NC(=O)c2ccc(F)cc2)c(C#N)c2nc3ccccc3nc21	TPT1 inhibitor 81 (no result: Rpn11 inh, CSN deneddyl inh, SENP1 inh, HNF4A DNA FP)
CN1CCN(C(=O)COCc2cc(-c3ccc4c(c3)OCO4)on2)CC1	none
COc1ccc(NC(=O)CCCNC(=O)Cn2cnc3sc4c(c3c2=O)CCCC4)c(OC)c1	none
CCN(CC)c1ccc2cc(C(=O)c3cccs3)c(=O)oc2c1	HNF4A DNA FP 84 (not shown: Rpn11 inh, TPT1 inhibitor)
Nc1ccc(Oc2c(Cl)cccc2Cl)nc1	CSN deneddyl inh 37
COc1ccccc1-c1ccc(/C=C2/C=C(CC(C)C)OC2=O)o1	none
COCc1cc(NCc2ccc(Cl)cc2)nc(C)n1	none
O=[N+]([O-])c1ccc(N=Nc2c(O)[nH]c3ccc(F)cc23)cc1	SENP1 inh 49
C/C(=N\NC(=O)c1ccncc1)c1cc2ccccc2oc1=O	none
